Data published in ChEMBL document CHEMBL3352533, “Multi-dimensional target profiling of N,4-diaryl-1,3-thiazole-2-amines as potent inhibitors of eicosanoid metabolism” (Eur J Med Chem, 2014).

Legend:
[1] = target: Prostaglandin G/H synthase 1 (Homo sapiens) (UniProt P23219); experiment: Inhibition of COX1 in human platelets using arachidonic acid as substrate assessed as residual activity at 50 uM preincubated for 15 mins before substrate addition measured after 10 mins
Method in brief: (§1)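 Freshly isolated human platelets (10^8 in 1 ml PBS pH 7.4 with 1 mg/ml glucose and 1 mM CaCl2) preincubated with compound or DMSO 15 min at 37 °C, then 10 µM AA added; 10 min at 37 °C, stopped with ice-cold methanol. HPLC: 12-H(P)ETE for 12-LO, 12-HHT for COX-1; percent of DMSO control, n ≥ 3, mean ± S.E.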

[2] = target: T1, Polyunsaturated fatty acid lipoxygenase ALOX12 (Homo sapiens) (UniProt P18054); experiment: Inhibition of 12-LO-mediated 12-HPETE formation in human platelets using arachidonic acid as substrate assessed as residual activity at 50 uM preincubated for 15 mins before substrate addition measured after 10 mins; method in brief: as §1
T1 sequence (whole entry): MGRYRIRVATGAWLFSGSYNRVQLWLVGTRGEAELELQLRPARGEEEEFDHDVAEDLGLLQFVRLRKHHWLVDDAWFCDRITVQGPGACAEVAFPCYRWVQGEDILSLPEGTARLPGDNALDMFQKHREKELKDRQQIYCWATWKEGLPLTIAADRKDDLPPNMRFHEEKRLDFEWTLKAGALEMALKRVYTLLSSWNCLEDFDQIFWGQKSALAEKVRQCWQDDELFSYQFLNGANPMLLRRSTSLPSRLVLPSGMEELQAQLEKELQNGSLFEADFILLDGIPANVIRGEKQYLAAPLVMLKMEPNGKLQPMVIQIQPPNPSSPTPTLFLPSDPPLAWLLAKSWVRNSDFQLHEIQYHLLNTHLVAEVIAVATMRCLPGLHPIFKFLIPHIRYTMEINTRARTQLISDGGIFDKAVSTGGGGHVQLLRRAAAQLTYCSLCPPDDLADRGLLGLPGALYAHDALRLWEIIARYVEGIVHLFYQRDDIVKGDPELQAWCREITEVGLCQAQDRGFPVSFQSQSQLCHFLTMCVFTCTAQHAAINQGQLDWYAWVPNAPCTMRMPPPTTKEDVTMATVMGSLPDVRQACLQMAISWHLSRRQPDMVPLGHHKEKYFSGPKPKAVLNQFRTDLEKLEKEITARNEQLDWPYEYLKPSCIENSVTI

[3] = target: T2, Prostaglandin G/H synthase 2 (Homo sapiens) (UniProt P35354); experiment: Inhibition of COX2-mediated PGE2 formation in IL1beta/TNFalpha-stimulated human HeLa cells using arachidonic acid as substrate assessed as residual activity at 50 uM measured after 30 mins by ELISA; format: cell-based
T2 sequence (whole entry): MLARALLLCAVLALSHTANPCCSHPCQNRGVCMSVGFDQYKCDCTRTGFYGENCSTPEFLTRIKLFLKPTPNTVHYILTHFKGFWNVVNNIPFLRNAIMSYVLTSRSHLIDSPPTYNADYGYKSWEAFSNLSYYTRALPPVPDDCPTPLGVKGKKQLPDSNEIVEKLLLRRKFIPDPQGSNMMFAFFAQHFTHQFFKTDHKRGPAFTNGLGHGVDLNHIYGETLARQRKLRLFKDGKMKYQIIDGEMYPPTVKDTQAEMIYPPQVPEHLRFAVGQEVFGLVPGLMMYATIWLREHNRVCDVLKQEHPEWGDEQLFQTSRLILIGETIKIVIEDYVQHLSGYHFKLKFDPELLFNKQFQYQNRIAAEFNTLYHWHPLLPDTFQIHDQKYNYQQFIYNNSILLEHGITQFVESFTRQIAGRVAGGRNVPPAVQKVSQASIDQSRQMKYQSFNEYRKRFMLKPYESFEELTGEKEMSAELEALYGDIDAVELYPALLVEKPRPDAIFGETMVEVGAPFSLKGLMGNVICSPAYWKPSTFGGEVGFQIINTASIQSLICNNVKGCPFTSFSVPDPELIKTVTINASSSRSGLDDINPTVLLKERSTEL
Method in brief: (§2)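 HeLa cells (3 × 10^4/well) grown 24 h, then induced with 1 ng/ml IL1β and 5 ng/ml TNFα for 24 h; washed three times with PBS containing fatty-acid-free BSA 1 mg/ml. Medium with cytokines plus compound or DMSO for 30 min, stopped on ice; supernatant PGE2 by ELISA, percent of DMSO control. Three experiments, mean ± S.E.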

[4] = target: T3, Polyunsaturated fatty acid lipoxygenase ALOX15 (Homo sapiens) (UniProt P16050); experiment: Inhibition of 15-LO1-mediated 15-HPETE formation in human eosinophil using arachidonic acid as substrate assessed as residual activity at 50 uM preincubated for 15 mins before substrate addition measured after 10 mins
T3 sequence (whole entry): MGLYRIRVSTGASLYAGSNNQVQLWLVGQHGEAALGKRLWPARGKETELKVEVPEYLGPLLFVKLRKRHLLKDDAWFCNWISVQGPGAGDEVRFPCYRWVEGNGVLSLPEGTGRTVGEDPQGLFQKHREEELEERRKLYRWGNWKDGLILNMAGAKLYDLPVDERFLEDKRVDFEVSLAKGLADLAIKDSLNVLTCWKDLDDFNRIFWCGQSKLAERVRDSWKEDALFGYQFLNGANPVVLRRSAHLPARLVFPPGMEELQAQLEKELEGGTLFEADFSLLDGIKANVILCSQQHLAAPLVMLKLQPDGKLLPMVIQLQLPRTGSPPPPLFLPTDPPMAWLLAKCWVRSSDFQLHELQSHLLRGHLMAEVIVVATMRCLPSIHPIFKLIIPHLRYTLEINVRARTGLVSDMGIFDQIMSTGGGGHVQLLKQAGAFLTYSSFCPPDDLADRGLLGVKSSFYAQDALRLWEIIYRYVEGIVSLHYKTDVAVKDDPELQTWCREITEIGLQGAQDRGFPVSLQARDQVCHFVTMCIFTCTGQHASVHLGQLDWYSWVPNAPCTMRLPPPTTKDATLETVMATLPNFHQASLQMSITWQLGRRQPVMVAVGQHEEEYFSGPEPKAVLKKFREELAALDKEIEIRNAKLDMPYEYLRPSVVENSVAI
Method in brief: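 Freshly isolated human PMNL (5 × 10^6/ml PBS-glucose, 1 mM CaCl2), with 15-LO1 from contaminating eosinophils, preincubated with compound 15 min at 37 °C; stimulated with 2.5 µM A23187 plus 20 µM AA for 10 min at 37 °C, methanol stop. 15-H(P)ETE peak quantified by HPLC as percent of DMSO control; n ≥ 3, mean ± S.E.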

[5] = target: T2, Prostaglandin G/H synthase 2 (Homo sapiens); experiment: Inhibition of COX2-mediated PGE2 formation in IL1beta/TNFalpha-stimulated human HeLa cells using arachidonic acid as substrate assessed as residual activity at 10 uM measured after 30 mins by ELISA; format: cell-based; method in brief: as §2
[6] = Cytotoxicity against human U937 cells at 30 uM after 48 hrs by LDH assay; format: cell-based; conditions: u-937, 48 h
Method in brief: (§3)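 U937 cells (DSMZ; RPMI, 10% FCS, 37 °C, 5% CO2) seeded at 1.5 × 10^4 cells/well, exposed to test agent or DMSO vehicle for 48 h. Supernatant collected after centrifugation; LDH release quantified by kit, expressed relative to detergent-lysed maximum (100%). Three experiments, mean ± S.E.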

[7] = target: Prostaglandin G/H synthase 1 (Homo sapiens) (UniProt P23219); experiment: Inhibition of COX1 in human platelets using arachidonic acid as substrate assessed as residual activity at 10 uM preincubated for 15 mins before substrate addition measured after 10 mins; method in brief: as §1
[8] = Cytotoxicity against human U937 cells at 100 uM after 48 hrs by LDH assay; format: cell-based; conditions: u-937, 48 h; method in brief: as §3

Sequence of Prostaglandin G/H synthase 1 (Homo sapiens) (P23219 whole entry): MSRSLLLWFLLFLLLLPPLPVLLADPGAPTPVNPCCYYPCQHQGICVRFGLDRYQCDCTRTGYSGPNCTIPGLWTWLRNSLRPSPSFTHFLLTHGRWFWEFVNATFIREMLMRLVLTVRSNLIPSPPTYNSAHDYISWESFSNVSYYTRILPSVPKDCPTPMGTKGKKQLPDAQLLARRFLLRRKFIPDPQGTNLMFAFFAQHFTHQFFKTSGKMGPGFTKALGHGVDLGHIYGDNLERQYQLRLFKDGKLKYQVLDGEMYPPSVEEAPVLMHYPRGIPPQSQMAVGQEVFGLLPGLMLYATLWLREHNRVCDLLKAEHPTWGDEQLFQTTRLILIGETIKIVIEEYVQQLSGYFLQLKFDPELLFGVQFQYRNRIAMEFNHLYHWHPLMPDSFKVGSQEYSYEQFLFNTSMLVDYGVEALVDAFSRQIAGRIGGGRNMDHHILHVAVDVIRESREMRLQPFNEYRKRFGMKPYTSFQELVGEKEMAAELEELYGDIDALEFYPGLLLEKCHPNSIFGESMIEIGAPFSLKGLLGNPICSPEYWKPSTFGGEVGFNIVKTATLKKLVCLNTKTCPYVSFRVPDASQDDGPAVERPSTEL

| Compound | Activity [1] [%] | Activity [2] [%] | Activity [3] [%] | Activity [4] [%] | Activity [5] [%] | Activity [7] [%] | Activity [6] [%] | Activity [8] [%] |
| --- | --- | --- | --- | --- | --- | --- | --- | --- |
| COc1ccccc1Nc1nc(-c2ccc(Cl)cc2)cs1 | 55.8 | > 70 | 5.3 | > 70 |  |  |  |  |
| COc1ccc(Nc2nc(-c3ccc(Cl)cc3)cs2)c(OC)c1 | > 70 | > 70 | 18.4 | > 70 |  |  |  |  |
| Oc1ccccc1Nc1nc(-c2ccc(Cl)cc2)cs1 |  | > 70 |  | > 70 | 9.1 | 67.4 | 0.9 |  |
| COc1ccc(-c2csc(Nc3ccccc3)n2)cc1 | 2 | > 70 | 2.3 | 50.3 |  |  |  |  |
| CCCCCC(O)c1cccc(OCc2ccc3ccccc3n2)c1 (stereo not given) [REV-5901] |  |  |  |  |  |  |  | 28.3 |
| CCOc1ccc(-c2csc(Nc3ccc(O)cc3)n2)cc1 | 16.6 | > 70 | 2.1 | > 70 |  |  |  |  |
| Oc1ccc(Nc2nc(-c3ccccc3)cs2)cc1 | 16.2 | 34.9 | 3.1 | 13 |  |  | 5.5 |  |
| Oc1cccc(Nc2nc(-c3ccccc3)cs2)c1 | 4.1 | > 70 | 2.4 | > 70 |  |  |  |  |
| COc1ccc(Nc2nc(-c3ccc(Cl)cc3)cs2)cc1OC |  | > 70 | 8.6 | > 70 |  |  |  |  |
| Clc1ccc(-c2csc(Nc3cc(Cl)cc(Cl)c3)n2)cc1 | 2.3 | > 70 | 30.9 | > 70 |  |  |  |  |
| CC(c1cc2ccccc2s1)N(O)C(N)=O (stereo not given) [ZILEUTON] |  |  |  |  |  |  |  | 1.5 |
| OC(c1ccc(Nc2nc(-c3ccc(Cl)cc3)cs2)cc1)(C(F)(F)F)C(F)(F)F | 2.6 | > 70 | 42.9 | > 70 |  |  | 21.7 |  |
| Oc1ccc(Nc2nc(-c3ccc(Cl)c(Cl)c3)cs2)cc1 |  | 32.6 |  | > 70 | 15.1 | 69.4 |  |  |
| COc1ccc(Nc2nc(-c3ccccc3)cs2)cc1 | 2.3 | > 70 | 3.2 | > 70 |  |  |  |  |
| CC(=O)c1ccc(Nc2nc(-c3ccc(F)cc3)cs2)cc1 | 56.1 | > 70 | 9.1 | > 70 |  |  |  |  |
| FC(F)(F)c1cc(Nc2nc(-c3ccc(Cl)cc3)cs2)cc(C(F)(F)F)c1 | 13.7 | > 70 | 45.1 | > 70 |  |  | 18.2 |  |

More lines, main results first:

| Activity [1] [%] | Activity [2] [%] | Activity [3] [%] | Activity [4] [%] | Activity [5] [%] | Activity [7] [%] | Compound | Activity [6] [%] | Activity [8] [%] |
| --- | --- | --- | --- | --- | --- | --- | --- | --- |
| 38.7 | > 70 | 59.9 | > 70 |  |  | CC(=O)c1cccc(Nc2nc(-c3ccc(Cl)cc3)cs2)c1 |  |  |
| 2.1 | 4.2 | 2.1 | 53.7 |  |  | Oc1ccc(-c2csc(Nc3ccc(F)cc3)n2)cc1 |  |  |
| > 70 | > 70 | 39.1 | 41.3 |  |  | O=S(=O)(c1ccc(-c2csc(Nc3ccc(Cl)cc3)n2)cc1)N1CCOCC1 |  |  |
| > 70 | > 70 | > 70 | > 70 |  |  | Clc1ccc(-c2csc(Nc3ccc(N4CCOCC4)cc3)n2)cc1 |  |  |
| 3.2 | > 70 | 3.8 | > 70 |  |  | Clc1ccc(-c2csc(Nc3ccc4c(c3)OCO4)n2)cc1 |  |  |
| 6 | > 70 | 5.5 | > 70 |  |  | Clc1ccc(-c2csc(Nc3ccc4c(c3)OCCO4)n2)cc1 |  |  |
| 28.6 | > 70 | 4.1 | > 70 |  |  | Oc1ccc(Nc2nc(-c3ccc(Cl)cc3)cs2)cc1 | 17.5 |  |
| 3.5 | > 70 | 2.1 | 43.1 |  |  | Oc1ccc(-c2csc(Nc3ccc(Cl)cc3)n2)cc1 | 1.4 |  |
| 1.1 | > 70 | 17.8 | > 70 |  |  | FC(F)(F)Oc1ccc(Nc2nc(-c3ccc(Cl)cc3)cs2)cc1 |  |  |
| 26.7 | > 70 | 3.3 | > 70 |  |  | Nc1ccc(-c2csc(Nc3ccc(O)cc3)n2)cc1 |  |  |
| 7.7 | > 70 | 5 | > 70 |  |  | Clc1ccc(-c2csc(Nc3ccccc3)n2)cc1 |  |  |
| 19.5 | > 70 | 2.7 | 57 |  |  | Oc1cccc(Nc2nc(-c3ccc(Cl)cc3)cs2)c1 |  |  |
| 2.7 | > 70 | > 70 | > 70 |  |  | FC(F)(F)c1ccc(Nc2nc(-c3ccc(Cl)cc3)cs2)cc1 |  |  |
| 18.5 | > 70 | 3.4 | 44.6 |  |  | Cc1ccc(-c2csc(Nc3ccc(O)cc3)n2)cc1 | 14 |  |
| 25.6 | > 70 | 3.7 | > 70 |  |  | COc1ccc(Nc2nc(-c3ccc(Cl)cc3)cs2)cc1 | 1.6 |  |
